Assay results reported in ChEMBL document CHEMBL1155043, “Complexation of the anti-Trypanosoma cruzi drug benznidazole improves solubility and efficacy” (J Med Chem, 2008).
Values after ≈ are worked out from the molar mass of the structure shown. Active and inactive are the calls of the source. The calls are words filed in the database; no cut-off is given here.

Columns and labels:
Trypanosoma cruzi [1] = experiment: Antitrypanosomal activity against Trypanosoma cruzi Y epimastigotes assessed as number of motile forms after 24 hrs by hemocytometer; format: functional, organism-based
Procedure, shortened: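 Y strain epimastigotes in Schneider's medium with 20% FCS, exponential phase, PBS-washed, 2.0 × 10^6/mL. Triplicate wells with compound in PBS at 0.1, 0.25, 0.5 and 1.0 mM, 37 °C, 5% CO2, 24 h. Motile forms counted by hemocytometer; IC50 taken as 50% antiproliferative activity. Mean ± SEM, n = 3.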

Trypanosoma cruzi [2] = experiment: Antiproliferative activity against Trypanosoma cruzi Y epimastigotes assessed as number of motile forms at 0.5 mM after 24 hrs by hemocytometer; format: functional; conditions: read-out: GI
Procedure, shortened: (§1)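 Y strain epimastigotes grown in Schneider's medium with 20% fetal calf serum, taken in exponential phase, PBS-washed, resuspended to 2.0 × 10^6/mL. Plated in triplicate with compound diluted in PBS, incubated at 37 °C, 5% CO2. Motile forms counted by hemocytometer; % growth inhibition = {1 - [(LDt - LDt0)/(LCt - LCt0)]} × 100 against untreated wells.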

Trypanosoma cruzi [3] = experiment: Antitrypanosomal activity against Trypanosoma cruzi Y infected in Swiss mouse assessed as survivality at 100 nmol/kg, ip after 15 consecutive days; format: functional, organism-based
Procedure, shortened: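 Female Swiss mice, 5-6 weeks old, groups of six, infected ip with 1.0 × 10^3 Y strain bloodstream trypomastigotes. Treated ip in 100 µL PBS daily for 15 consecutive days. Controls were untreated or PBS-only infected mice. Survival followed up to 120 days.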

[4] = Aqueous solubility at pH 6.5; format: physicochemical
Procedure, shortened: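 Solubility measured in a bio-relevant medium simulating fasted proximal small intestine: 3 mM sodium taurocholate, 0.75 mM lecithin, KH2PO4, KCl, pH 6.5, 37 °C. Excess compound stirred 24 h in 5 mL, filtered through 0.45 µm, diluted, and quantified by UV-vis at 323 nm (ε = 4.5 × 10^3 M-1 cm-1), in triplicate.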

Trypanosoma cruzi [5] = experiment: Antitrypanosomal activity against Trypanosoma cruzi Y infected in Swiss mouse assessed as survivality at 385 umol/kg, po for 1 day after 15 days; format: functional
Procedure, shortened: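 Female Swiss mice, 5-6 weeks old, infected intraperitoneally with 1.0 × 10^3 Y-strain bloodstream trypomastigotes. A single oral dose in PBS was given only on the first day after infection. Groups of six, with infected controls. Survival was followed, and parasitemia was counted as motile trypomastigotes in 5 µL tail blood.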

Trypanosoma cruzi [6] = experiment: Antitrypanosomal activity against bloodstream trypomastigote of Trypanosoma cruzi Y assessed as number of motile forms after 1 hr by hemocytometer; format: functional, organism-based
Procedure, shortened: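 Bloodstream trypomastigotes (Y strain) taken from mice at peak parasitemia, resuspended to 1.0 × 10^6/mL. Triplicate wells with compound in PBS at 0.1, 0.25, 0.5 and 1.0 mM, 37 °C, 5% CO2, 1 h. Motile forms counted by hemocytometer; % trypanocidal activity = [1 - (LDt/LCt)] × 100 against untreated wells.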

Trypanosoma cruzi [7] = experiment: Antitrypanosomal activity against Trypanosoma cruzi Y infected in Swiss mouse assessed as decrease in parasitemia at 385 umol/kg, po after 15 consecutive days; format: functional, organism-based
Trypanosoma cruzi [8] = experiment: Antiproliferative activity against Trypanosoma cruzi Y epimastigotes assessed as number of motile forms at 1 mM after 4 hrs by hemocytometer; format: functional; conditions: read-out: GI; procedure, shortened: as §1
Trypanosoma cruzi [9] = experiment: Antitrypanosomal activity against Trypanosoma cruzi Y infected in Swiss mouse assessed as survivality at 385 umol/kg, po after 15 consecutive days; format: functional
Procedure, shortened: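 Female Swiss mice, 5-6 weeks old, infected intraperitoneally with 1.0 × 10^3 Y-strain bloodstream trypomastigotes from an infected mouse. Oral dosing once daily in PBS for 15 consecutive days. Groups of six; untreated or PBS-only infected controls. Parasitemia counted as motile trypomastigotes in 5 µL tail blood, and survival of the treated animals recorded.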

Trypanosoma cruzi [10] = experiment: Antiproliferative activity against Trypanosoma cruzi Y epimastigotes assessed as number of motile forms at 0.5 mM after 4 hrs by hemocytometer; format: functional; conditions: read-out: GI; procedure, shortened: as §1
Trypanosoma cruzi [11] = experiment: Antiproliferative activity against Trypanosoma cruzi Y epimastigotes assessed as number of motile forms at 0.1 mM after 4 hrs by hemocytometer; format: functional; conditions: read-out: GI; procedure, shortened: as §1
Trypanosoma cruzi [12] = experiment: Antiproliferative activity against Trypanosoma cruzi Y epimastigotes assessed as number of motile forms at 1 mM after 24 hrs by hemocytometer; format: functional; conditions: read-out: GI; procedure, shortened: as §1
Trypanosoma cruzi [13] = experiment: Antiproliferative activity against Trypanosoma cruzi Y epimastigotes assessed as number of motile forms at 0.1 mM after 1 hr by hemocytometer; format: functional; conditions: read-out: GI; procedure, shortened: as §1
Trypanosoma cruzi [14] = experiment: Antiproliferative activity against Trypanosoma cruzi Y epimastigotes assessed as number of motile forms at 1 mM after 1 hr by hemocytometer; format: functional; conditions: read-out: GI; procedure, shortened: as §1
Trypanosoma cruzi [15] = experiment: Antiproliferative activity against Trypanosoma cruzi Y epimastigotes assessed as number of motile forms at 0.5 mM after 1 hr by hemocytometer; format: functional; conditions: read-out: GI; procedure, shortened: as §1
Trypanosoma cruzi [16] = experiment: Antiproliferative activity against Trypanosoma cruzi Y epimastigotes assessed as number of motile forms at 0.1 mM after 24 hrs by hemocytometer; format: functional; conditions: read-out: GI; procedure, shortened: as §1
V79 = experiment: Cytotoxicity against chinese hamster V79 cells; format: cell-based; conditions: Cricetulus griseus

Structure (SMILES): O=C(Cn1ccnc1[N+](=O)[O-])NCc1ccccc1 [BENZNIDAZOLE]
- IC50 (Trypanosoma cruzi [1]): > 1000 µM
- inhibition of growth at 500 µM (Trypanosoma cruzi [2]): 26%
- Activity (Trypanosoma cruzi [3]): inactive
- solubility [4]: 0.4 mg/mL (≈ 1540 µM)
- survival at 385 µmol/kg (Trypanosoma cruzi [5]): 20%
- IC50 (Trypanosoma cruzi [6]): > 1000 µM
- Activity (Trypanosoma cruzi [7]): Active
- inhibition of growth at 1000 µM (Trypanosoma cruzi [8]): 24%
- survival at 385 µmol/kg (Trypanosoma cruzi [9]): 100%
- inhibition of growth at 500 µM (Trypanosoma cruzi [10]): 15%
- inhibition of growth at 100 µM (Trypanosoma cruzi [11]): 11%
- inhibition of growth at 1000 µM (Trypanosoma cruzi [12]): 31%
- inhibition of growth at 100 µM (Trypanosoma cruzi [13]): 0%
- inhibition of growth at 1000 µM (Trypanosoma cruzi [14]): 7%
- inhibition of growth at 500 µM (Trypanosoma cruzi [15]): 0%
- inhibition of growth at 100 µM (Trypanosoma cruzi [16]): 15%
- IC50 (V79): 2000 µM
